GPR7 antag = GPR7 receptor antagonists, primary screen, cell-based, fluorescence, single concentration | Neuropeptides B/W receptor type 1 (Homo sapiens), P48145 | GPR7-expressing cells, fluorescence antagonist assay | inhibition, % at 4.4 µM | 1.1% of 290,000 active; in the data active means inhibition above about 16%, passing the limit was not always enough;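 further: cells stimulated with the agonist NPW; 0% = agonist with vehicle and 100% = vehicle without agonist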
zfTRPN1 agonist = zebrafish TRPN1 channel agonists, primary screen, cell-based, HEK293, calcium fluorescence. HEK293 zebrafish TRPN1-YFP, Fluo-8 calcium fluorescence; 100% = response to 87 µM carbachol. activation, % at 3 µM. transient receptor potential cation channel N1 (TRPN1/NompC), Danio rerio. 0.18% of 220,000 active. AID 1424, 2008;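 active means activation above its plate's cutoff, the mean activation of test wells on that plate plus 3 SD, cut at about 19% in these data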;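 further: 0% = DMSO alone and 100% = 87 µM carbachol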
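Control set: carbachol 87 µM as high control, DMSO as low control; system: HEK293 stable line with zebrafish TRPN1-YFP; read-out: % activation versus carbachol response; detection: intracellular calcium fluorescence with Fluo-8; doses: single test compound dose, 3 µM nominal, 0.3% DMSO; schedule: dye 1 h 37 °C plus 30 min RT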
TRPML3 ag = human TRPML3 channel agonists, primary screen, cell-based, HEK293 TRPML3-YFP, Fluo-8 calcium fluorescence, 3 µM; activation, % at 3 µM; 100% = the carbachol control signal; 0.29% of 220,000 active; AID 1448, 2008;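 active means activation above its plate's cutoff, the mean activation of the plate's test wells plus 3 SD, cut at about 12% in these data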;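 further: 0% = DMSO only wells and 100% = carbachol wells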
Target sequence (Q8TDD5 whole entry, looked up): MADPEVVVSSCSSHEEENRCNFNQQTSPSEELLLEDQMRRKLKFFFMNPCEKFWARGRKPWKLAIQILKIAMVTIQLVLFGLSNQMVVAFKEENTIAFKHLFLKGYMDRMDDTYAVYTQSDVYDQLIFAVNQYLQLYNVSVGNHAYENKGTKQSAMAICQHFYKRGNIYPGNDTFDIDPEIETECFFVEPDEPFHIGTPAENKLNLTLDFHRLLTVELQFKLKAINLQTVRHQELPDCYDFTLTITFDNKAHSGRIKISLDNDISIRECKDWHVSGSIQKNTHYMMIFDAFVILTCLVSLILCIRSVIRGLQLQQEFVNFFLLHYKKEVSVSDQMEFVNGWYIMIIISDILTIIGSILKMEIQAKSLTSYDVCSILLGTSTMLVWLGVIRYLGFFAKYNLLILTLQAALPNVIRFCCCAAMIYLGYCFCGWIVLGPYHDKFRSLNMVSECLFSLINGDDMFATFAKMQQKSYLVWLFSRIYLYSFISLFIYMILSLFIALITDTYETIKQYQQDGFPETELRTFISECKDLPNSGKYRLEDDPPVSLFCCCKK
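Test system: HEK293 cells stably carrying human TRPML3-YFP; Doses: single dose, 3 µM final nominal compound, 0.3% DMSO final; Schedule: dye loading 1 h 37 °C then 30 min ambient, 125 s read; Technique: Fluo-8 calcium fluorescence; Benchmarks: high control carbachol 87 µM, low control DMSO.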
CRFR2-BP antag = antagonists of CRF-BP/CRF-R2 complex, primary screen, cell-based, HEK293, calcium dye fluorescence, uHTS; CRF-induced calcium fluorescence; inhibition, % at 11.8 µM; 0.59% of 350,000 active; AID 588475, 2011;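 active means inhibition of the ligand-induced calcium signal above about 50% at the single tested concentration, limit read from the data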
CRFBP-R2 agonist = agonists of CRF-BP/CRF-R2 complex, primary screen, cell-based, HEK293, calcium dye fluorescence, uHTS. 0.46% of 350,000 active. activation, % at 13.2 µM. CRF-binding protein / CRF receptor 2 complex (human). calcium dye fluorescence (FLIPR); percent of saturating CRF peptide response;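 active means activation of at least 50%, plus an integration ratio under a set limit after plate pattern correction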;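 further: plate controls were neutral control wells without compound for no effect and CRF at EC100 for full effect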
GPR7 antag conf = GPR7 receptor antagonists, confirmation, cell-based, fluorescence, single concentration. shares compounds with GPR7 antag. GPR7-expressing cells, calcium fluorescence antagonist mode. inhibition, % at 4.4 µM. 52% of 2,400 active. AID 1952, 2009; in the data active means inhibition above about 24%;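 further: stimulated with the GPR7 agonist NPW; 0% = agonist plus vehicle and 100% = vehicle alone without agonist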
MCHR1 antag = MCHR1 antagonists in cells, counter-screen for GPR7 antagonist project, cell-based, fluorescence, human; shares compounds with GPR7 antag; MCHR1-expressing cells, fluorescence antagonist assay; inhibition, % at 4.4 µM; 62% of 2,400 active; AID 2148, 2009; in the data active means inhibition above about 22%;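 further: 0% = vehicle with agonist and 100% = vehicle without agonist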
An asterisk follows results filed as active; . = no result given. A selection: hits, their analogues and other compounds. The true share with any hit is near 2%.

SMILES	GPR7 antag	zfTRPN1 agonist	TRPML3 ag	CRFR2-BP antag	CRFBP-R2 agonist	GPR7 antag conf	MCHR1 antag
FC(F)C(F)(F)c1cc(-c2ccc(Cl)cc2)n[nH]1	30*	7	3	-74	28	32*	44*
Cc1c(CCC(=O)NCCCn2ccnc2)c(=O)oc2c(C)c3oc4c(c3cc12)CCCC4	-1	.	.	-5	-3	.	.
Cc1ccc(NC(=O)CCCn2c(=S)[nH]c3ccsc3c2=O)cc1C	15	.	.	16	-2	.	.
C#Cc1cccc(C(=O)N2CCCC(CCC(=O)NCc3ccccc3F)C2)c1 (configuration not stated)	-4	.	.	10	0	.	.
CN(C(=O)COC(=O)COc1ccc(Cl)cc1Cl)c1c(N)n(Cc2ccccc2)c(=O)[nH]c1=O	.	.	.	-4	0	.	.
O=C1/C(=C/c2cccs2)Cc2ccccc21	2	0	0	7	-2	.	.
S=C(NCC1CCCO1)N1CCN(c2nc(-c3ccc(Cl)cc3)cs2)CC1 (configuration not stated)	21*	2	2	1	2	58*	72*
O=C(c1ccco1)N1CCN(S(=O)(=O)c2ccc(S(=O)(=O)NC3CCCCC3)cc2)CC1	.	2	1	-32	12	.	10
COc1ccc(OC)c(N(C(=O)c2ccco2)C(C(=O)NC2CCCC2)c2cc(OC)c(OC)c(OC)c2)c1 (configuration not stated)	32*	.	.	-9	0	23	8
CC(C)c1ccc(NC2CCCN(C(=O)CC3CCCC3)C2)cc1 (configuration not stated)	35*	.	.	0	-1	30*	27*
COC(=O)[C@@]1(Cc2ccc(F)cc2)[C@H]2c3cc(C(=O)N(C)C)n(Cc4ccccc4)c3C[C@H]2CN1C(=O)c1ccccc1	.	2	1	-1	2	.	18
CN(Cc1ccccc1)C(=O)c1ccccc1-c1ccccc1	69*	-2	0	1	-1	-13	11
Cc1ccccc1CNC(=O)c1ccc(CSCc2ccccc2)cc1	32*	1	0	12	3	25*	48*
CCCCn1c(N)c(N(CC)C(=O)CSc2nnnn2-c2cc(C)ccc2C)c(=O)[nH]c1=O	23*	-3	0	15	-1	-9	-10
CC1(C)Cc2c(sc(NC(=O)C(=O)NCCCN3CCOCC3)c2C#N)CO1	-4	.	.	1	0	.	.
COc1ccc(N/N=C(\C#N)C(N)=O)cc1	-4	1	1	6	-1	.	.
CCc1cccc(CC)c1N1C(=O)CSCC1=O	.	.	.	-15	0	.	.
c1ccn2cc(CSc3nnc4ccccn34)nc2c1	-7	0	1	3	0	.	.
O=C1c2cccc(OCC(=O)N3CCCc4ccccc43)c2CCN1Cc1ccc(Br)cc1	31*	1	0	-62	-2	35*	58*
CC(C)Oc1ccc(CNC(=O)CCC(=O)N2CCSc3ccccc32)cc1	-4	.	.	2	0	.	.
O=S(=O)(/C=C/c1ccccc1)c1ccccc1	-5	-2	0	-1	-1	.	.
CN1CCN(S(=O)(=O)c2ccc(N(C)Cc3ccc(OC(F)F)cc3)c([N+](=O)[O-])c2)CC1	.	.	.	1	2	.	.
CC1CCCCN1S(=O)(=O)c1ccc2c(c1)C(C)(C)C(=O)N2C (configuration not stated)	4	.	.	-2	2	.	.
COc1ccc(OC2CCN(C(=O)Nc3ccc(C)cc3)CC2)cc1	28	.	.	2	-1	.	.
COCCNC(=S)Nc1ccc(S(=O)(=O)Nc2ncccn2)cc1	25*	-1	1	-3	1	-8	-6
SMILES	GPR7 antag	zfTRPN1 agonist	TRPML3 ag	CRFR2-BP antag	CRFBP-R2 agonist	GPR7 antag conf	MCHR1 antag
O=C(c1ccc(Cl)c([N+](=O)[O-])c1)N1CCCc2ccccc21	-8	.	.	-3	2	.	.
CCCc1ccc(C(C)NC(=S)NCc2ccc(F)cc2)cc1 (configuration not stated)	59*	.	.	-66	53*	79*	93*
CC(C)[C@H](NC(=O)c1ccc(Cl)cc1Cl)C(=O)NNc1cccc(C(=O)O)c1	.	.	.	22	-1	.	.
Cc1ccc(-n2cccn2)c(CN2CCCC(C(=O)c3sccc3C)C2)c1 (configuration not stated)	33*	-2	-1	4	-1	39*	41*
O=C(NCc1cccnc1)c1cc(-c2ccccc2)on1	-4	-1	0	-22	-2	.	.
CC1CCCN(CCC(=O)Nc2ccc(F)c(F)c2)C1 (configuration not stated)	-3	.	.	-3	1	.	.
COc1cccc(Oc2ccc(S(=O)(=O)N3CCCC3)cc2[N+](=O)[O-])c1	31*	.	.	20	1	-5	15
O=C(NCC1CCCO1)c1ccc(COc2ccccc2)o1 (configuration not stated)	.	.	.	8	-1	.	.
C=CCNC(=S)Nc1ccc(Br)cc1F	-11	3	2	11	0	.	.
COc1cc(NC(=O)CCn2c(=S)[nH]c3ccccc3c2=O)cc(OC)c1OC	.	.	.	-4	-1	.	.
COC(=O)NNC(=O)c1ccc(Cl)cc1Cl	-8	0	0	8	-1	.	.
COc1ccc(-n2c(=O)[nH]c3cc(C(=O)NCCc4ccc(Cl)cc4)ccc3c2=O)cc1OC	36*	0	0	2	0	36*	60*
COc1ccc2[nH]c(=O)cc(C(=O)O)c2c1	13	0	1	-7	0	.	.
COc1ccc(N=C2SCC(c3ccc([N+](=O)[O-])cc3)=NN2CCO)cc1	32*	1	0	26	1	28*	40*
COc1ccc(C(CCNC(C)c2ccccc2)c2ccc(F)cc2)cc1 (configuration not stated)	40*	-1	1	-86	15	47*	56*
Cc1c(Cl)cccc1NC(=S)N(Cc1cccs1)C1CCCC1	23*	-1	0	-3	0	-2	27*
O=S1(=O)N=C(N(CCO)/N=C/c2ccc(Cl)cc2)c2ccccc21	-5	.	.	-19	-3	.	.
O=C(Cc1nc2ccccc2s1)c1ccc(O)cc1O	25*	-1	0	.	.	8	4
OC(COc1ccc(F)cc1Cl)CN1CCC(Cc2ccccc2)CC1 (configuration not stated)	42*	.	.	-9	4	21	43*
CC1(c2ccc(OC(F)F)cc2)NC(=O)N(CC(=O)Nc2ccc(F)cc2)C1=O (configuration not stated)	43*	.	.	-45	36	54*	48*
O=C(NC1CCCCC1)C(c1ccc(F)cc1)N(Cc1ccco1)C(=O)c1ccccn1 (configuration not stated)	26*	-1	1	-1	-3	6	12
